The target of series [1] is T1, Proteasome component C5 (Homo sapiens) (UniProt P20618).
T1 sequence (whole entry): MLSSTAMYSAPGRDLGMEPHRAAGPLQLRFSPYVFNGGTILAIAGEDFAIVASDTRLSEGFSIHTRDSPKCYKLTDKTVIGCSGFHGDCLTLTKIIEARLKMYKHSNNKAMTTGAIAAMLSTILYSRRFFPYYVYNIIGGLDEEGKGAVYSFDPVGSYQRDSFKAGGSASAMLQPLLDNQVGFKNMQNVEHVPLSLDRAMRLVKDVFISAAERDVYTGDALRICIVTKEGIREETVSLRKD
Briefly: Inhibition of caspase like activity of 26S proteasome beta 1 subunit in human U266 cells assessed as residual activity using […] as substrate at 10 uM preincubated for 1 hr followed by substrate addition and measured after 4 hrs by fluorescence assay relative to control. The series is classed as cell-based.

Series [2] deals with Proteasome Macropain subunit (Homo sapiens) (UniProt P49721). Briefly: Inhibition of trypsin like activity of 26S proteasome beta 2 subunit in human U266 cells assessed as residual activity using […] as substrate at 10 uM preincubated for 1 hr followed by substrate addition and measured after 4 hrs by fluorescence assay relative to control. Format: cell-based.
Chain of Proteasome Macropain subunit (Homo sapiens) (P49721 whole entry): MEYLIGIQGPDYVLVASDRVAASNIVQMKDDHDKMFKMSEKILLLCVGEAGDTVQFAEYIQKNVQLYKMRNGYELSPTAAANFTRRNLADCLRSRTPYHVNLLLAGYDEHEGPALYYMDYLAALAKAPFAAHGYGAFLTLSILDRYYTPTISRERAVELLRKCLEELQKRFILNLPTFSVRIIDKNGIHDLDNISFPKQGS
The test system of another series is K562. Put plainly: Antiproliferative activity against human K562 cells after 72 hrs by calcein AM staining based fluorescence assay. Format: functional. The following applies: K562, 72 h. In short, it runs like this:
(§1)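 Cells treated with three-fold compound dilutions in triplicate for 72 h. Calcein AM added afterwards and live-cell fluorescence read at 485/538 nm (ex/em). GI50, the concentration lethal to 50% of tumour cells, calculated from dose-response curves.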

Another series deals with CCRF-CEM. Put plainly: Antiproliferative activity against human CEM cells after 72 hrs by calcein AM staining based fluorescence assay. Format: functional. In short, it runs like this: as §1
In series [3] the test system is U-266. Briefly: Antiproliferative activity against human U266 cells after 72 hrs by calcein AM staining based fluorescence assay. Format: functional. To be noted: U-266, 72 h. In short, it runs like this: as §1
The species entered for series [4] is Homo sapiens. Briefly: Inhibition of proteasome in human U266 cells assessed as increase in accumulation of polyubiquitinated proteins by Western blot analysis. To be noted: TDE = time-dependent effect. Format: cell-based. In short, it runs like this: (§2)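 Treated U266 cells harvested in Laemmli sample buffer. Proteins separated by SDS-PAGE and electroblotted to nitrocellulose. Membranes blocked, probed overnight with specific primary antibodies, then detected with peroxidase-conjugated secondary antibodies.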
Background: In western blotting, separated proteins are transferred to a membrane and probed.

The target in series [5] is T2, Proteasome Macropain subunit MB1 (Homo sapiens) (UniProt P28074).
T2 sequence (whole entry): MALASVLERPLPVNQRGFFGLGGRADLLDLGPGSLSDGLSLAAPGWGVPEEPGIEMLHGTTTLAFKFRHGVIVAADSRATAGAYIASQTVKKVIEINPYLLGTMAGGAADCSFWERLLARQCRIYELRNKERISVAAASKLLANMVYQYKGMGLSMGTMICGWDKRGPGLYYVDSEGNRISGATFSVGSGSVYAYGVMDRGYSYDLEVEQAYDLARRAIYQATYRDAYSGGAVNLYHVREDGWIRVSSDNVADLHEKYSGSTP
Briefly: Inhibition of chymotrypsin like activity of 26S proteasome beta 5 subunit in human U266 cells assessed as residual activity using N-Suc-LLVY-AMC as substrate at 10 uM preincubated for 1 hr followed by substrate addition and measured after 4 hrs by fluorescence assay relative to control. Format: cell-based.

Series [6] is filed under the species Homo sapiens. Briefly: Inhibition of proteasome in human U2OS cells stably expressing GFP fused to short degron assessed as increase in GFP accumulation pre-incubated for 1 hr and measured after 9 hrs by live-cell imaging microscopy. The series is classed as cell-based.
In series [7] the target is T3, Proteasome Macropain subunit MB1 (Homo sapiens, UniProt P28074).
T3 sequence (P28074 whole entry): T2 sequence (whole entry)
Briefly: Inhibition of chymotrypsin-like activity of 26S proteasome beta 5 subunit in human U266 cells using Suc-LLVY-aminoluciferin as substrate after 1 hr by Proteosome-Glo luminescence assay. Format: cell-based. A digest of the protocol:
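U266 multiple myeloma cells plated at 20,000 cells/well and exposed to varying compound concentrations for 1 h at 37 °C, in duplicate. 26S proteasome activity measured immediately as luciferase-coupled hydrolysis of the β5 substrate Suc-LLVY-aminoluciferin (Proteasome-Glo), read by luminescence. Activity normalised to untreated cells; IC50 derived from dose-response curves.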

Series [8] relates to U2OS. Briefly: Cytotoxicity against human U2OS cells at 6.25 uM after 16 hrs by live-cell imaging microscopic analysis. The series is classed as cell-based. A digest of the protocol:
(§3)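 U2OS degron-GFP cells plated at 10,000 cells/well and treated with a range of compound concentrations. Proliferation followed by live-cell time-lapse imaging as percent confluence (occupied image area) over time, up to 72 h.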

Series [9] is filed under the species Homo sapiens. Put plainly: Inhibition of proteasome in human U2OS cells stably expressing GFP fused to short degron assessed as increase in GFP accumulation at 200 nM […] by live-cell imaging microscopy. Format: cell-based.
The test system of series [10] is U-266. Briefly: Induction of apoptosis in human U266 cells assessed as increase in caspase-3/7 activity using Ac-DEVD-AMC as substrate at 250 nM by fluorescence assay. Format: functional, cell-based. To be noted: TDE = time-dependent effect. In short, it runs like this:
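Homogenates clarified at 10,000 × g for 30 min at 4 °C and protein-equalised. Lysates incubated with 100 µM Ac-DEVD-AMC in pH 7.3 PIPES/EGTA/MgCl2/DTT buffer. Fluorescence read at 355/460 nm and normalised to untreated control.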

Series [11] concerns U-266. Briefly: Induction of apoptosis in human U266 cells assessed as PARP1 cleavage at 250 nM after 16 to 24 hrs by Western blot method. Format: functional, cell-based. A digest of the protocol: as §2
The species entered for series [12] is Homo sapiens. Put plainly: Inhibition of proteasome in human U266 cells assessed as increase in accumulation of polyubiquitinated proteins at 250 nM by Western blot analysis. To be noted: TDE = time-dependent effect. Format: cell-based. In short, it runs like this: as §2
The subject of series [13] is U-266. Put plainly: Induction of apoptosis in human U266 cells assessed as caspase-7 cleavage at 250 nM after 16 to 24 hrs by Western blot method. Format: functional, cell-based. A digest of the protocol:
as §2

Series [14] relates to U2OS. Briefly: Antiproliferative activity against human U2OS cells up to 1 uM after 24 hrs by live-cell imaging microscopic analysis. Format: functional, cell-based. A digest of the protocol:
as §3

For series [15], the system named is U2OS. Briefly: Antiproliferative activity against human U2OS cells up to 1 uM after 48 hrs by live-cell imaging microscopic analysis. Format: functional, cell-based. In short, it runs like this: as §3
The species named for series [16] is Homo sapiens. Briefly: Inhibition of proteasome in human U266 cells assessed as increase in p27KIP level up to 24 hrs by Western blot method. Format: cell-based. In short, it runs like this:
as §2

Series [17] concerns U2OS. Briefly: Antiproliferative activity against human U2OS cells at 200 nM after 72 hrs by live-cell imaging microscopic analysis. The series is classed as functional, cell-based. A digest of the protocol:
as §3

In series [18] the test system is U-266. Briefly: Induction of apoptosis in human U266 cells assessed as downregulation of Mcl-1 level at 250 nM after 16 to 24 hrs by Western blot method. Format: functional, cell-based. In short, it runs like this:
as §2

Series [19] has as its system U-266. Put plainly: Effect on alpha-tubulin protein levels in human U266 cells at 250 nM after 2 to 24 hrs by Western blot analysis. The series is classed as ADME, cell-based. The following applies: u-266, 0.25 µM. In short, it runs like this: as §2
Series [20] relates to U-266. Put plainly: Effect on beta-actin protein levels in human U266 cells at 250 nM after 2 to 24 hrs by Western blot analysis. The series is classed as ADME, cell-based. To be noted: u-266, 0.25 µM. A digest of the protocol:
as §2

Calls of active or inactive are those of the source. The rule behind the calls is not given here.

Broadly, the GI50 is the concentration that inhibits growth by half. A word on the IC50: it is the concentration that inhibits the measured activity by half. The low end stands for inhibition by little substance, the high end for a need for much substance.

Take `CC(C)C[C@H](NC(=O)[C@H](Cc1ccccc1)NC(=O)c1cnccn1)B(O)O` [BORTEZOMIB]: the figures for the Activity in series [1], in [2] and in series [5] were 0%, 86.1% and 1.5%, respectively. The GI50 was 0.007 µM in the series with K562, 0.001 µM in the series with CCRF-CEM and 0.001 µM in the series with U-266 [3]. Also, the inhibition result in the series listed under Homo sapiens [4] is “Tde”.

On to `CC(C)C[C@H](NC(=O)c1cc(Cl)ccc1O)C(=O)N[C@@H](Cc1ccccc1)C(=O)N[C@H](C=O)Cc1ccccc1`, for which the Activity in [1] came to 73.5%; in series [2], 84.2%; in series [5] it was 71.7%. Besides, in the series listed under Homo sapiens [6], the inhibition entry is “Dose-dependent effect”. The figures for the GI50 with K562, in the series with CCRF-CEM and with U-266 [3] were 6.9 µM, 2.3 µM and 2.23 µM, respectively. This compound also showed an IC50 in series [7] of 0.74 µM.

As to `CC(C)C[C@@H](C=O)NC(=O)[C@H](Cc1ccccc1)NC(=O)[C@H](CC(C)C)NC(=O)c1cc(Cl)ccc1O`, the Activity turned out to be 28.9% in [1], 72.6% in [2] and 27.9% in series [5]. Besides, the inhibition result in the series listed under Homo sapiens [6] is “Dose-dependent effect”. The results for the GI50 with K562, in the series with CCRF-CEM and in the series on U-266 [3] were 2.1 µM, 0.78 µM and 0.67 µM, respectively. In [7], this compound had an IC50 of 0.237 µM.

`CC(C)CC(C=O)NC(=O)[C@H](Cc1ccccc1)NC(=O)[C@H](CC(C)C)NC(=O)c1cc(Cl)ccc1OCc1ccccc1` (some centres not stated): the Activity in series [1] was 74.6%; in the series on U2OS [8] it was “Toxic”; with U-266 [10] it was “Tde”; in series [2] it was 81.8%; in series [5], 13.4%; in the series on U-266 [19], “Non-Toxic”. For the same compound, the Activity result in the series on U-266 [20] is reported as “Non-Toxic”. The inhibition entry in the series listed under Homo sapiens [6] was “Dose-dependent effect”; in the series listed under Homo sapiens [12], “Tde”; in the series listed under Homo sapiens [16] it was “Dose-dependent effect”. Also, the inhibition result in the series filed under Homo sapiens [9] is “Active”. The GI50 in the series on K562 is 0.57 µM; with CCRF-CEM, 0.28 µM; in the series with U-266 [3] it was 0.15 µM. Moreover, the result in the series on U-266 [11], in the series on U-266 [13], in the series on U2OS [15] and in the series with U-266 [18] was Active. For the same compound, the outcome in the series with U2OS [14] and in the series on U2OS [17] was inactive. The same compound had an IC50 in [7] of 0.09 µM.

Regarding `CC(C)C[C@H](NC(=O)c1cc(Cl)ccc1OCc1ccccc1)C(=O)N[C@@H](CC(C)C)C(=O)NC(C=O)Cc1ccccc1` (some centres not stated), the Activity in series [1] came to 66.2%; in [2] it was 48.4%; in [5] it was 27.9%. Besides, the inhibition result in the series listed under Homo sapiens [6] was “Dose-dependent effect”. The GI50 in the series with K562 was 1.05 µM; in the series with CCRF-CEM it was 0.79 µM; in the series with U-266 [3], 0.54 µM. Moreover, inhibition in [7] was half-maximal at 0.197 µM (IC50).
